Series [1] deals with T1, eIF4A1 (Homo sapiens, UniProt P60842). The class given is binding. The settings on record: for RNA template selectivity of compound-induced eIF4A1 clamping: 10 µM, poly (AG)8 vs poly (UC)8 RNA. The method in brief:
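Clamping: 1 mM AMPPNP, ΔmP versus DMSO, n = 3 ±SD. Dissociation: complexes with 1 mM ATP, 30 min RT dark, then 1,000-fold excess unlabeled poly(AG)8, polarization over time; one-phase-decay half-life, 95% CI errors.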

Series [2] has as its target T1, eIF4A1. As to the kind of experiment: Differential scanning fluorimetry of eIF4A1. The conditions noted are these: eIF4A1 8 µM, compound 15 µM, 15 µM poly (AG)8, 1 mM AMPPNP. The series is classed as binding. The method in brief: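 His6-eIF4A1 (E. coli BL21(DE3), Ni-NTA then Q-Sepharose) at 8 µM with 15 µM test compound or DMSO. Heated 37 to 75 °C at 1 °C/min; ΔT50 from the unfolding midpoint; n = 3 ±SD.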
In general terms: In DSF a fluorescence change marks the thermal transition of the protein.

Series [3] relates to cap-dependent (FLuc) translation. As to the kind of experiment: In vitro translation in Krebs-2 extracts with bicistronic reporter mRNA. The class given is biochemical. The conditions noted are these: read-out: IC50 toward inhibition of FLuc synthesis from (CAG)-FF/HCV-IRES/Ren mRNA, n = 2 ±SD.
Series [4] in a line: Plasma protein binding, mouse. The series is classed as in vitro ADME.
Series [5] can be described thus: Plasma protein binding, human. The series is classed as in vitro ADME.
The subject of series [6] is mRNA translation in 4T1-526 cells. Kind of series: Puromycin incorporation in 4T1-526 cells. The conditions noted are these: read-out: IC50 for inhibition of mRNA translation. The class given is cell-based.
Another series has as its system 4T1-526 mammary tumors. As to the kind of experiment: 4T1-526 mammary fat pad tumor growth. The class given is in vivo, BALB/c mice.
For another series, the system named is 4T1-526 cells. As to the kind of experiment: Cell death of 4T1-526 cells. The class given is cell-based. The settings on record: 72h exposure at IC50 doses.
For series [7] the following is noted: delivered IV 1 mg/kg; cited from earlier work.
Series [8] deals with MDA-MB-231, 4T1, MRC-5 cells. Kind of series: Western blot of c-MYC, cyclin D1 and PARP. The class given is cell-based. The settings on record: MDA-MB-231 or 4T1 cancer cells; MG-002, CR-1-31B 100 nM, DXR 0.5 µg/mL; 24 h. (A western blot detects proteins with antibodies after separation by electrophoresis.)

Each structure is given as a SMILES string. Marks after values point to notes of the source that are not given here.

T1 sequence (P60842 whole entry): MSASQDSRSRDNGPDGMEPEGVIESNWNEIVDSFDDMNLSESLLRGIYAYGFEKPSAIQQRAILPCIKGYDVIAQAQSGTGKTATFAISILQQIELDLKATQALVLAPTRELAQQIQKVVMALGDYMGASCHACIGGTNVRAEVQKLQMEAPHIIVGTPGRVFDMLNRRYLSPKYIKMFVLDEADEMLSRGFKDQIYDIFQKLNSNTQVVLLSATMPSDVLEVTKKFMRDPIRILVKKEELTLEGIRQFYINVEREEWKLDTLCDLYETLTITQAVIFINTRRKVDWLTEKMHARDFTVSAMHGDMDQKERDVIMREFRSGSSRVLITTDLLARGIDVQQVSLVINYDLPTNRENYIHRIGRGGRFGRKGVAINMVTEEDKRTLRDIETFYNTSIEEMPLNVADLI

As to `COc1cc2c(c(OC)n1)[C@]1(O)[C@H](O)[C@H](CN(C)C)[C@@H](c3ccccc3)[C@]1(c1ccc(C#N)cc1)O2` [eFT226], the “RNA template selectivity of compound-induced eIF4A1 clamping” value on eIF4A1 [1] is “discriminated between poly (AG)8 and poly (UC)8 RNA templates”. In addition, the “half-life of complexes, fold less than those formed with MG-002” value at eIF4A1 [1] (poly (AG) RNA) is listed as “approximately 2.5 fold”. Also, the “transition midpoint temperature shift (ΔT50)” value on eIF4A1 [2] was 7 °C. Further, the IC50 was 813 ± 91 nM in series [3] and around 8 nM in series [6]. The “Plasma protein binding (% bound) Mouse” value in series [4] is 73.4 ± 1.1 % bound. In addition, the “Plasma protein binding (% bound) Human” value in [5] was 79.4 ± 0.3 % bound. Also, the “tumor growth after intraperitoneal or intravenous delivery” value in the series with 4T1-526 mammary tumors (intraperitoneal or intravenous delivery) is reported as “similarly delayed tumor growth”. Moreover, the cell death entry with 4T1-526 cells is reported as “Significant cell death”. Further, in series [7], the “T1/2 (h)” value is reported as 10.9^§ h.

In the case of `COc1cccc2c1C(=O)c1c(O)c3c(c(O)c1C2=O)C[C@@](O)(C(=O)CO)C[C@@H]3O[C@H]1C[C@H](N)[C@H](O)[C@H](C)O1` [DXR, doxorubicin], the “primary tumor response, monotherapy versus combination” value with 4T1-526 mammary tumors (0.5 mg/kg MG-002 PO, 2.5 mg/kg DXR IP, every 3 d) is on record as “equally responsive”. For the same molecule, the “cleavage of PARP” value in series [8] is given as “cleavage of PARP was observed”.

Consider `CC(/C=C/C(C)=C/[C@@H]1Cc2nc(cs2)[C@@H](C)C[C@@H](N)CC(=O)O[C@@H](C)C/C(C)=C/C=C\C(=O)O1)=C\CN(C)C` [PatA, pateamine A], for which the “RNA template selectivity of compound-induced eIF4A1 clamping” value on eIF4A1 [1] is “stabilized binding of eIF4A1 to both polypurine and polypyrimidine RNA templates”. Besides, the “transition midpoint temperature shift (ΔT50)” value at eIF4A1 [2] was 10 °C.

The values are drawn from article PMC10823175 (Proceedings of the National Academy of Sciences of the …, 2024).
